Shown are actives, neighbours in structure and some others; about 1.6% of the full set was active somewhere.
DSG3 Ab inh – inhibitors of pemphigus antibody binding to DSG3, primary screen, biochemical, bead-based, flow cytometry, scFv-GFP | AID 588358, 2011 | binding (percent of control), % at 10 µM | DSG3-coupled beads, scFv-anti-DSG3-GFP binding; active compounds read low | Desmoglein-3 (Homo sapiens), P32926 | actives 0.48% (n = 310,000);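 active = binding more than 3 SD below its plate's average and above zero; inconclusive = below that plate limit but binding exactly zero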;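 also: hits lower antibody fragment binding to DSG3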
LANA-H2B inh – blockers of LANA interaction with H2A/H2B – biochemical, FP readout, HTS, primary screen | cell-free LANA-H2A/H2B peptide, fluorescence polarization | actives 0.6% (n = 320,000) | Protein LANA1 (Human herpesvirus 8 type P (isolate GK18)), Q9QR71 | inhibition, % (test concentration not listed); in the data active = inhibition mostly above about 10%, no sharp cut-off; inactive = mostly below about 6.7%
T cell modulator – modulators of CD8 T cell-vesicle binding, primary screen, mouse 2C CD8+ T cells, flow cytometry. 2C CD8+ T cell-vesicle binding; active compounds read low. response (vesicle binding), % at 7 µM. actives 0.068% (n = 330,000). AID 2052, 2009;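 active = response, share of CD8 T cells binding vesicles, and their 90th percentile fluorescence all below set limits, cut at about 80% in these data, passing the limit was not always enough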;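 also: values below 100% mean blocked vesicle binding to the CD8+ T cells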
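Assay system – 2C mouse CD8+ T cells · Also added – QL9-loaded Drosophila micro-vesicles · Timing – Cell–vesicle co-incubation 1.5 h at 37 °C, staining 20 min on ice · Signal – flow cytometry of vesicle-bound cells · Measure – percent CD8+ FL2 mean versus row control · Controls – Peptide-free naked vesicles (low) and QL9 vesicles with 0.7% DMSO vehicle (high)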
Arr AP2 block – inhibitors of beta-arrestin/AP2 binding, primary screen, biochemical, GPCR trafficking, flow cytometry; beta-arrestin 1 C-terminal peptide binding to AP2 beta2-adaptin appendage (human); FITC-arrestin peptide / GST-AP2 beads; AP2 beta2 appendage carries R879A mutation; inhibition, % at 10 µM; actives 0.31% (n = 340,000);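 active = inhibition above a set limit, near 3 SD of compounds lacking own fluorescence, cut at about 54% in these data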
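Material – GST-tagged AP2 beta2-adaptin appendage (R879A) on 4 µm glutathione beads · Probe or stimulus – fluorescein-tagged arrestin peptide at 50 nM final · Timing – 12 min plus 1 h, RT · Detection – bead flow cytometry, FITC channel · Read-out basis – inhibition as reduced fluorescein signal on beads, percent · Medium – PBS plus Tween 20 (0.05%) and BSA (0.1%)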
JMJD2C inh – inhibitors of GASC-1 histone demethylase, primary screen, biochemical, fluorescence, DELFIA europium. GST-JMJD2C(1-420) H3K9me3 demethylation. inhibition, % at 2.35 µM. actives 0.069% (n = 330,000). AID 2099, 2009;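 active = more than half of a compound's replicate wells show inhibition beyond 50%, single wells judged on their own value; inconclusive = some, but no more than half, of replicates pass 50% inhibition; inactive = no replicate passes 50% inhibition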;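 also: signal counts dimethyl H3K9 product captured on neutravidin plate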
Target sequence (Q9H3R0 1-420 limits assumed): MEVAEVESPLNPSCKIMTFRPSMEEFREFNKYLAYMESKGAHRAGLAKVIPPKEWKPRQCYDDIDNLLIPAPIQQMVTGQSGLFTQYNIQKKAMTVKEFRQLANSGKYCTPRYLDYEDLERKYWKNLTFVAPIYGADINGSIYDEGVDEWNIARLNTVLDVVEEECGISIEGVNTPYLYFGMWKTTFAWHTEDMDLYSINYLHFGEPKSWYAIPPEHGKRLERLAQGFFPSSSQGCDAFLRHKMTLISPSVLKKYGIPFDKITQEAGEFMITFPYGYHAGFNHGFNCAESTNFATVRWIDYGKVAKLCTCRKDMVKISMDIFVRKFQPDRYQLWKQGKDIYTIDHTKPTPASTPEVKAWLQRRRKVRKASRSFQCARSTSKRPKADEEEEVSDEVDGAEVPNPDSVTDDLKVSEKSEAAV
HDAC3 inh – HDAC3 deacetylase inhibitors, primary screen, biochemical, fluorescence, cell-free homogeneous | Histone deacetylase 3 (Homo sapiens), O15379 | recombinant HDAC3, fluorogenic peptide/trypsin coupled | inhibition, % at 8.3 µM | actives 0.15% (n = 320,000); in the data active = inhibition above about 26%, passing the limit was not always enough; inconclusive = no clear call, values can overlap the other calls
Each line names hits and unclear results; the compound was inactive in the other large screens; ! = a repeat was not active.

c1ccc2oc(-c3ccc(Nc4nc(N5CCOCC5)nc(N5CCOCC5)n4)cc3)nc2c1	none (no result: LANA-H2B inh, T cell modulator, JMJD2C inh, HDAC3 inh)
Nc1ccc2cccc(O)c2c1	DSG3 Ab inh 64 (no result: LANA-H2B inh, T cell modulator, JMJD2C inh, HDAC3 inh)
COc1ccccc1C(=O)Nc1ccc(Oc2ncnc3sc(-c4ccccc4)cc23)cc1	none
CCN(c1ccccc1)S(=O)(=O)c1ccc2c(c1)N(C(C)=O)CCS2	none (no result: DSG3 Ab inh)
COCCN(CCOC)S(=O)(=O)c1ccc(C(=O)Nc2nnc(C3CC3)o2)cc1	LANA-H2B inh active
CC(C)N(CCNC(=O)c1nn(Cc2ccccc2)c(=O)c2ccccc12)C(C)C	T cell modulator 0.0 (no result: DSG3 Ab inh)
Cn1c(NCc2cccs2)nc2ccccc21	LANA-H2B inh 22
COc1cccc(CNC(=O)COC(=O)c2c(C)nn(-c3ccccc3)c2Cl)c1	none
Cc1ccc(C)c(NC(=O)COC(=O)c2ccc3c(c2)OCCO3)c1	none (no result: T cell modulator)
COc1ccc(NC(=O)CSc2nc3c([nH]c4ccccc43)c(=O)n2C)cc1	LANA-H2B inh 11
COc1ccc(CCn2c(C)nc3c(c(=O)c4ccccc4n3C)c2=O)cc1	LANA-H2B inh 11
O=C(Nc1nc2c(Br)cccc2s1)C1CC1	HDAC3 inh 46
CCCCS(=O)CC(CS(=O)CCCC)OC(=O)c1ccc(C)cc1 (stereo not drawn)	DSG3 Ab inh 45.4
COc1ccc(C(CNC(=O)c2ccc(S(=O)(=O)N3CCCC3)cc2)N(C)C)cc1OC (stereo not drawn)	none
Cc1ccc2nc3c(cc(C(=O)NCC4CCCO4)c(=N)n3CCCOC(C)C)c(=O)n2c1 (stereo not drawn)	LANA-H2B inh 18.1 (no result: HDAC3 inh)
Cc1cccc2cc(COC(=O)c3cccc([N+](=O)[O-])c3)c(=O)[nH]c12	none (no result: DSG3 Ab inh, Arr AP2 block)
COc1cc([N+](=O)[O-])ccc1NC(=O)Cc1ccc(C)cc1	HDAC3 inh inconclusive
C#CCSc1ncc(S(=O)(=O)c2ccccc2)c(=O)[nH]1	none
COc1ccc(-c2nnn(CC(=O)NCCc3ccc(OC)c(OC)c3)n2)cc1	DSG3 Ab inh 38
O=C1CCSc2c1ccc1ccccc21	none (no result: LANA-H2B inh, T cell modulator, JMJD2C inh, HDAC3 inh)
CSc1nc2nccc(-c3ccc4c(c3)OCO4)n2n1	DSG3 Ab inh 103.6
O=C1C2C3C=CC(C3)C2C(=O)N1Nc1ccc([N+](=O)[O-])cc1[N+](=O)[O-] (stereo not drawn)	LANA-H2B inh 16
COc1ccc(N2CCN(C(=O)C3CCCN(S(=O)(=O)c4ccc(F)cc4)C3)CC2)cc1 (stereo not drawn)	none
COCCn1c(SCC(=O)NCC2CCCO2)nc2c([nH]c3ccccc32)c1=O (stereo not drawn)	none
CC(N=C(NC#N)Nc1ccncc1)C(C)(C)C (stereo not drawn)	LANA-H2B inh 48!
S=C(NCCc1ccccc1)N/N=C/c1cccs1	none
COc1ccc2c(c1)-c1c(sn(-c3ccc(OC)c(OC)c3)c1=S)C(C)(C)N2	T cell modulator 70
COc1ccc(C(=O)NC(CCSC)C(=O)N2CCCCCC2)cc1 (stereo not drawn)	LANA-H2B inh 31
C[C@]12CC[C@@H]3c4ccc(O)cc4CC[C@H]3[C@@H]1C[C@@H](O)[C@@H]2O	none
COc1ccc(CNC(=O)CN(C(=O)CCC(=O)Nc2nccs2)c2ccc(C)cc2)cc1	none
CN(C)c1ccc(P(=O)(OCc2ccccc2)C(O)c2cccnc2)cc1 (stereo not drawn)	none
Cc1c(NC(=O)c2ccc(NS(=O)(=O)c3ccc(F)c(F)c3)cc2)c(=O)n(-c2ccccc2)n1C	none
CCCCNC(=S)Nc1ccccc1Cc1ccccc1	DSG3 Ab inh 96
CCC(C)C(NC(=O)c1ccccc1)C(=O)N1CCN(C(=O)c2ccccc2)CC1 (stereo not drawn)	none (no result: LANA-H2B inh, T cell modulator, Arr AP2 block, JMJD2C inh, HDAC3 inh)
O=C(O)CCNS(=O)(=O)c1ccc2c(c1)OCCCO2	LANA-H2B inh 12.8
COC(=O)c1ccc(NC(=O)CSc2nc3cccnc3n2C)cc1	none (no result: DSG3 Ab inh)
O=C(N[C@@H]1c2ccccc2CC[C@@H]1OCc1ccccc1)c1ccc(-c2ccccc2)cc1	none (no result: LANA-H2B inh, T cell modulator, JMJD2C inh, HDAC3 inh)
CCC(C)C1/C=C\CC(NC(=O)OCC2c3ccccc3-c3ccccc32)CC(=O)N1Cc1ccccc1 (stereo not drawn)	none (no result: LANA-H2B inh, T cell modulator, JMJD2C inh, HDAC3 inh)
O=C(NCCn1cccn1)C1CCC(=O)N(CCc2ccccc2)C1 (stereo not drawn)	none
Cc1ccc(-n2nc(C)c3onc(C)c3c2=O)cc1	LANA-H2B inh 27.7
CCCc1cc(=O)n2[nH]c(C)cc2n1	DSG3 Ab inh 83
CC[N+](C)(C)c1cccc(O)c1	LANA-H2B inh 20.1!
Cc1ccc(CNS(=O)(=O)c2ccc3c(c2)n(C)c(=O)n3C)cc1	none
CC1CCc2c(sc3nc(C(C)(C)C)nc(N4CCN(C(=O)CCl)CC4)c23)C1 (stereo not drawn)	none
CCOC(=O)CN1N=C(c2ccc(Cl)cc2)CCC1=O	DSG3 Ab inh 66.5
CCC1CCCCN1C(=O)CSc1nnc(N)s1 (stereo not drawn)	none
COc1ccc(CCNC(=O)COc2ccc(-c3ccc(C)cc3)cc2)cc1OC	DSG3 Ab inh 83
O=C(CSc1ncnc2ccccc12)NCc1ccco1	none
Cc1ccccc1OCC(=O)NNC(=O)c1ccoc1C	none
O=C(CCNS(=O)(=O)c1ccc(F)c(F)c1)NCCN1CCOCC1	none
O=C(NCC1CCCO1)C1CC(=O)N(c2cccc(Cl)c2)C1 (stereo not drawn)	none
CCN(CC)S(=O)(=O)c1cccc(-c2nnc(SCCOc3ccc(Cl)cc3)o2)c1	DSG3 Ab inh -11
O=C1CCCC/C=C\C[C@H](CC(=O)N(CCO)Cc2ccccc2)C(=O)N[C@@H](c2ccccc2)CO1	T cell modulator 61.9
COCCn1c(-c2ccc(-c3ccccc3Cl)o2)nc2c1c(=O)[nH]c(=O)n2CC(C)C	none (no result: DSG3 Ab inh)
OCCCCNCc1cc(Br)ccc1OCc1ccccc1F	T cell modulator 26.8
O=C1CCc2cc(OCCCCc3nnnn3C3CCCCC3)ccc2N1	LANA-H2B inh 33 (no result: DSG3 Ab inh)
CCCCSc1nnc(-c2ccc(NC(=O)CCc3ccccc3)cc2)n1C	DSG3 Ab inh -28.0
CC1(C)CC(NC(=O)C2CCC(=O)N(Cc3ccccc3F)C2)CC(C)(C)C1 (stereo not drawn)	JMJD2C inh inconclusive (no result: LANA-H2B inh, T cell modulator, HDAC3 inh)
Cc1cccc(CS(=O)(=O)c2ncc(Cl)c(C(=O)Nc3nnc(C(C)C)s3)n2)c1	DSG3 Ab inh 93
COc1ccc(/C=N/Nc2nnc(Cc3ccc(OC)c(OC)c3)c(=O)[nH]2)cc1OC	none
O=S(=O)(NCc1ccc(F)cc1)c1ccc(-n2cccn2)cc1	none
Cc1ccc(S(=O)(=O)N(CC(=O)N=Nc2c(O)[nH]c3ccccc23)c2cccc(C)c2)cc1	DSG3 Ab inh 84.8
CCn1cc(C(=O)N[C@H](C(=O)O)C(C)C)c(=O)c2cc3c(cc21)OCO3	none
